Reference: ChEMBL document CHEMBL3414451, “Discovery of a series of efficient, centrally efficacious BACE1 inhibitors through structure-based drug design” (J Med Chem, 2015)

Tests used:
[1] = Ratio of free drug level in brain to plasma in CD1 mouse at 10 mg/kg, sc; assay type: ADME, organism-based; set-up: dose 10 mg/kg, route subcutaneous; details: brain and plasma
Summary of the method: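 Male CD-1 mice, 10 mg/kg sc in 5% DMSO/95% (0.5% methylcellulose). Plasma, brain and CSF were collected at 1, 4 and 7 h and analyzed by LC-MS/MS. Free fractions came from equilibrium dialysis.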

[2] = Ratio of drug level in brain to plasma in CD1 mouse at 10 mg/kg, sc after 60 mins; assay type: ADME, organism-based; set-up: dose 10 mg/kg, route subcutaneous; details: brain and plasma, read-out: BPR
Summary of the method: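 Plasma and brain exposures were measured in mice 60 min after 10 mg/kg subcutaneous dosing.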

[3] = Ratio of free drug level in brain to plasma in dog; assay type: ADME, Canis lupus familiaris; details: brain and plasma

SMILES | Kp uu [1] | Kp at 1 h [2] | Kp uu [3]
C[C@H]1C[C@H]2CSC(N)=N[C@@]2(c2ccc(F)cc2F)CO1 | 0.92 | 3.9 | –
NC1=N[C@@]2(c3ccc(F)cc3F)CO[C@@H](CF)C[C@H]2CS1 | 1.42 | 9.2 | 0.78
NC1=N[C@@]2(c3ccc(F)cc3F)CO[C@@H](C(F)F)C[C@H]2CS1 | 1.2 | 3.51 | –
